Measurements taken from ChEMBL document CHEMBL1125027, “Synthesis and cytotoxicity studies of 8-amino-6-methyl-2-beta-D-ribofuranosyl-1,2,3,5,6,7-hexaazaacenaphthyle ne (7-aza-TCN) and the corresponding 2'-deoxy- and arabinonucleoside analogues” (1990).

Experiments:
HEp-2 [1] = assay: Growth rate of H.Ep.2 tumor cells at a concentration of 50 uM; type: functional, Homo sapiens
How it was run: (§1)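 Human epidermoid carcinoma H.Ep.2 monolayers kept in exponential growth in Eagle's basal medium (Hanks' salts) with 0.5 g/L NaHCO3 and 15% heat-inactivated calf serum. 2 × 10^4 cells seeded per flask; after 1 day, compound-containing medium added. Trypsin/EDTA harvest and counts of two flasks per group on days 1, 2 and 4. Growth rate = control doubling time (about 19 h) / treated doubling time, as % of control.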

L1210 [2] = assay: Growth rate of L1210 tumor cells at a concentration of 50 uM; type: functional, Mus musculus
How it was run: (§2)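 Murine leukemia L1210 grown in static suspension in Fischer's medium with test compound for 3 days, counted daily. Growth rate = slope of log cell number vs time relative to control, computed as control doubling time (about 12 h) / treated doubling time, expressed as %. Values are single experiments unless footnoted as the average of three.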

L1210 [3] = assay: Growth rate of L1210 tumor cells at a concentration of 100 uM; type: functional, Mus musculus; how it was run: as §2
L1210 [4] = assay: Growth rate of L1210 tumor cells at a concentration of 10 uM; type: functional, Mus musculus; how it was run: as §2
HEp-2 [5] = assay: Growth rate of H.Ep.2 tumor cells at a concentration of 10 uM; type: functional, Homo sapiens; how it was run: as §1
HEp-2 [6] = assay: Growth rate of H.Ep.2 tumor cells at a concentration of 100 uM; type: functional, Homo sapiens; how it was run: as §1

SMILES	Growth rate (L1210 [3])	Growth rate (HEp-2 [6])	also measured
CN1N=C(N)c2nn(C3O[C@H](CO)[C@@H](O)[C@@H]3O)c3ncnc1c23 (stereo not given in full)	–	–	Growth rate (HEp-2 [1]): 62%; Growth rate (L1210 [2]): 75%
CN1N=C(N)c2nn(C3O[C@H](CO)[C@@H](O)[C@H]3O)c3nc(S(C)(=O)=O)nc1c23 (stereo not given in full)	86%	–	–
CN1N=C(N)c2nn(C3O[C@H](CO)[C@@H](O)[C@H]3O)c3nc(NN)nc1c23 (stereo not given in full)	–	–	Growth rate (L1210 [4]): 86%; Growth rate (HEp-2 [5]): 88%
CN1N=C(N)c2nn([C@H]3C[C@H](O)[C@@H](CO)O3)c3ncnc1c23	83%	100%	–
CSc1nc2c3c(nn(C4O[C@H](CO)[C@@H](O)[C@H]4O)c3n1)C(N)=NN2C (stereo not given in full)	81%	–	–
CN1N=C(N)c2nn(C3O[C@H](CO)[C@@H](O)[C@H]3O)c3ncnc1c23 (stereo not given in full)	63%	67%	–
